From paper PMC12789443 (Nature Communications, 2025)

Key:
[1] = tested on: E. coli ATCC25922 persister cells; assay: Killing efficacy on persister cells; format: cell-based; settings: ampicillin 8×MIC
E. coli ATCC25922 [2] = assay: Mice wound; format: in vivo; settings: topical, 15 μL of 4 mg/mL every 4 h, 3 times
Outline: (§1)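 Female ICR mice (6–8 weeks), pentobarbital-anaesthetised (75 mg/kg ip), backs shaved; 6-mm full-thickness punch wounds. Bacteria grown in LB (37 °C, 9 h) and dropped onto wounds in saline: S. aureus 3 × 10^6 or E. coli 1 × 10^8 CFU/mL. Treatment in saline started 24 h post-infection; saline controls. Wound tissue excised 4 h after final application for CFU counts; n = 10.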

S. aureus USA300 LAC [3] = assay: In vitro bacterial killing kinetics; format: cell-based; settings: exponential growth phase; PBGProOx20 2×MIC and 4×MIC, vancomycin 4×MIC
[4] = tested on: S. aureus USA300 LAC biofilm; assay: Anti-biofilm assay; format: cell-based
S. aureus USA300 LAC [5] = assay: Mice wound; format: in vivo; settings: topical, 15 μL of 4 mg/mL every 4 h, 3 times
Outline: as §1

S. aureus USA300 LAC [6] = assay: Mice subcutaneous infection model; format: in vivo; settings: 4 mg/mL every 12 h, 3 times
S. aureus USA300 LAC [7] = assay: Mice meningitis model; format: in vivo; settings: 40 mg/kg intraperitoneal daily, 6 times; saline 17%
[8] = tested on: S. aureus USA300 persister cells; assay: Killing efficacy on persister cells; format: cell-based; settings: ciprofloxacin 10×MIC
[9] = tested on: S. aureus-PBGProOx20-P32, S. aureus-ciprofloxacin-P32; assay: Cross resistance; format: cell-based; settings: 0.5×MIC, P32 bacteria tested against antibiotics
E. coli ATCC25922 [10] = assay: Mice meningitis model; format: in vivo; settings: 40 mg/kg intraperitoneal daily, 6 times; saline 17%
E. coli ATCC25922 [11] = assay: Drug resistance study; format: cell-based; settings: continuous treatment at 0.5×MIC
[12] = tested on: E. coli-PBGProOx20-P32, E. coli-moxifloxacin-P32; assay: Cross resistance; format: cell-based; settings: 0.5×MIC, P32 bacteria tested against antibiotics
[13] = tested on: E. coli ATCC25922 biofilm; assay: Anti-biofilm assay; format: cell-based

For `CC1(C)S[C@@H]2[C@H](NC(=O)[C@H](N)c3ccccc3)C(=O)N2[C@H]1C(=O)O` [Ampicillin, ampicillin], the “persister cell viability under antibiotic” value [1] was “maintained sustained viability”.
For `C[C@@H](O)[C@H]1C(=O)N2C(C(=O)O)=C(SCCN=CN)C[C@H]12` [Imipenem, imipenem], the “reduction of bacteria in infected wounds” value (E. coli ATCC25922 [2]) was 2.1 logs.
With `CN[C@H](CC(C)C)C(=O)N[C@H]1C(=O)N[C@@H](CC(N)=O)C(=O)N[C@H]2C(=O)N[C@H]3C(=O)N[C@H](C(=O)N[C@H](C(=O)O)c4cc(O)cc(O)c4-c4cc3ccc4O)[C@H](O)c3ccc(c(Cl)c3)Oc3cc2cc(c3O[C@@H]2O[C@H](CO)[C@@H](O)[C@H](O)[C@H]2O[C@H]2C[C@](C)(N)[C@H](O)[C@H](C)O2)Oc2ccc(cc2Cl)[C@H]1O` [Vancomycin, vancomycin] the “eradication in time-killing kinetics” value (S. aureus USA300 LAC [3]) was “unable to eradicate S. aureus”, the “concentration eradicating mature biofilm” value [4] was “poor anti-biofilm activity” and the “reduction of bacteria in infected wounds” value (S. aureus USA300 LAC [5]) was 1.2 logs. For the same compound, the “reduction of bacterial load in infected skin” value (S. aureus USA300 LAC [6]) was “less than 0.5 log CFU/g” and the “survival rate, meningitis” value (S. aureus USA300 LAC [7]) was 50%.
For `O=C(O)c1cn(C2CC2)c2cc(N3CCNCC3)c(F)cc2c1=O` [ciprofloxacin], the “persister cell viability under antibiotic” value [8] was “maintained sustained viability” and the “cross-resistance of bacteria treated for 32 passages” value [9] was “acquired resistance to four quinolone antibiotics and ampicillin”.
`C[C@@H](O)[C@H]1C(=O)N2C(C(=O)O)=C(S[C@@H]3CN[C@H](C(=O)N(C)C)C3)[C@H](C)[C@H]12` [meropenem] was tested, and the “survival rate, meningitis” value (E. coli ATCC25922 [10]) was 100%.
`COc1c(N2C[C@@H]3CCCN[C@@H]3C2)c(F)cc2c(=O)c(C(=O)O)cn(C3CC3)c12` [moxifloxacin] was tested, and the “increase in MIC after 32 passages” value (E. coli ATCC25922 [11]) was 32 fold and the “cross-resistance of bacteria treated for 32 passages” value [12] was “acquired resistance to four quinolone antibiotics and ampicillin”.
For colistin, the “concentration eradicating mature biofilm” value [13] was 256 ×MIC.
